Activity calls are given as the source filed them. No cut-off for these calls is given here.
Legend:
[1] = molecular target: T1, Serine/threonine-protein kinase B-raf (Homo sapiens, UniProt P15056, V600E); experiment: Inhibition of BRAF V600E mutant-dependent MEK phosphorylation in A375 cells; type: cell-based, A-375
[2] = molecular target: T1, Serine/threonine-protein kinase B-raf; experiment: Binding affinity to BRAF V600E mutant
[3] = system: COLO 205; experiment: Antitumor activity against human COLO205 cells xenografted in nude mouse assessed as tumor stasis at > 100 mg/kg, […]; type: functional, organism-based; design: dose 100 mg/kg
[4] = system: COLO 205; experiment: Antitumor activity against human COLO205 cells xenografted in nude mouse assessed as tumor stasis at 55 mg/kg, po bid upto 8 days; type: functional, organism-based; design: dose 55 mg/kg
Method in brief: (§1)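 Mice bearing Colo-205 tumors were dosed orally bid at 30, 55 or 100 mg/kg and compared with a vehicle control group. Tumor growth was followed over the dosing period, […]. Outcomes recorded were stasis, regrowth, incidence of regressions and % growth inhibition. Significance was tested against vehicle.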

[5] = system: COLO 205; experiment: Antitumor activity against human COLO205 cells xenografted in nude mouse assessed as tumor stasis at 100 mg/kg, po bid upto 8 days; type: functional, organism-based; design: dose 100 mg/kg; method in brief: as §1
[6] = Oral bioavailability in rat; type: ADME, organism-based; settings: in vivo
Method in brief: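 Oral bioavailability (%F) was measured in rats, generally dosing the hydrochloride salt; some compounds were given as free base.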

[7] = system: Mus musculus; experiment: Inhibition of BRAF V600E mutant-dependent MEK phosphorylation in Colo205 cells xenografted in nude mouse at 100 mg/kg, po bid for 5 days measured at 24 hrs post-dose; type: functional; settings: COLO 205
[8] = system: COLO 205; experiment: Antitumor activity against human COLO205 cells xenografted in nude mouse assessed as tumor stasis at 100 mg/kg, po bid upto 15 days; type: functional, organism-based; design: dose 100 mg/kg; method in brief: as §1
[9] = AUC in mouse plasma at 100 mg/kg, po; type: ADME, organism-based; design: dose 100 mg/kg, route oral
Method in brief: (§2)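 Compound given orally to mice at the stated dose. Plasma exposure reported as AUC in μM × h.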

[10] = system: Mus musculus; experiment: Inhibition of BRAF V600E mutant-dependent MEK phosphorylation in Colo205 cells xenografted in nude mouse at 100 mg/kg, po bid for 5 days measured at 10 hrs post-dose; type: functional; settings: COLO 205
Method in brief: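 Colo-205 xenograft mice were dosed orally at 100 mg/kg bid. On day 5 of dosing, tumor tissue was collected 10 h post-dose and phosphorylated MEK levels were measured against vehicle.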

[11] = system: Mus musculus; experiment: Inhibition of BRAF V600E mutant-dependent MEK phosphorylation in Colo205 cells xenografted in nude mouse assessed as compound concentration in tumor required for maximum % inhibition; type: functional
[12] = system: COLO 205; experiment: Antitumor activity against human COLO205 cells xenografted in nude mouse assessed as complete suppression of tumor regrowth at 100 mg/kg, po bid before 15 days; type: functional, organism-based; design: dose 100 mg/kg; method in brief: as §1
[13] = system: COLO 205; experiment: Antitumor activity against human COLO205 cells xenografted in nude mouse assessed as tumor growth inhibition at 100 mg/kg, po bid upto 8 days; type: functional; settings: COLO 205, 192 h, read-out: TGI; method in brief: as §1
[14] = system: Mus musculus; experiment: Inhibition of BRAF V600E mutant-dependent MEK phosphorylation in Colo205 cells xenografted in nude mouse assessed as compound concentration in plasma required for maximum % inhibition; type: functional
[15] = system: Mus musculus; experiment: Toxicity in nude mouse xenografted with human COLO205 cells assessed as body weight loss at 30 to 100 mg/kg, po bid upto 15 days; type: organism-based, COLO 205; design: dose 30-100 mg/kg, route oral; settings: in vivo, 360 h
Method in brief: (§3)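 Body weight was monitored in Colo-205 xenograft-bearing mice during oral bid dosing, with maximum % loss recorded. Monitoring continued after dosing stopped to assess reversibility.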

[16] = system: Mus musculus; experiment: Toxicity in nude mouse xenografted with human COLO205 cells assessed as body weight loss at 10 to 100 mg/kg, po bid upto 15 days; type: organism-based, COLO 205; design: dose 10-100 mg/kg, route oral; settings: in vivo, 360 h; method in brief: as §3
[17] = AUC in mouse plasma at 30 mg/kg, po; type: ADME, organism-based; design: dose 30 mg/kg, route oral; method in brief: as §2
[18] = system: COLO 205; experiment: Antitumor activity against human COLO205 cells xenografted in nude mouse assessed as tumor regression at 100 mg/kg, po bid upto 15 days; type: functional; method in brief: as §1

T1 sequence (P15056 2-766 V600E limits assumed): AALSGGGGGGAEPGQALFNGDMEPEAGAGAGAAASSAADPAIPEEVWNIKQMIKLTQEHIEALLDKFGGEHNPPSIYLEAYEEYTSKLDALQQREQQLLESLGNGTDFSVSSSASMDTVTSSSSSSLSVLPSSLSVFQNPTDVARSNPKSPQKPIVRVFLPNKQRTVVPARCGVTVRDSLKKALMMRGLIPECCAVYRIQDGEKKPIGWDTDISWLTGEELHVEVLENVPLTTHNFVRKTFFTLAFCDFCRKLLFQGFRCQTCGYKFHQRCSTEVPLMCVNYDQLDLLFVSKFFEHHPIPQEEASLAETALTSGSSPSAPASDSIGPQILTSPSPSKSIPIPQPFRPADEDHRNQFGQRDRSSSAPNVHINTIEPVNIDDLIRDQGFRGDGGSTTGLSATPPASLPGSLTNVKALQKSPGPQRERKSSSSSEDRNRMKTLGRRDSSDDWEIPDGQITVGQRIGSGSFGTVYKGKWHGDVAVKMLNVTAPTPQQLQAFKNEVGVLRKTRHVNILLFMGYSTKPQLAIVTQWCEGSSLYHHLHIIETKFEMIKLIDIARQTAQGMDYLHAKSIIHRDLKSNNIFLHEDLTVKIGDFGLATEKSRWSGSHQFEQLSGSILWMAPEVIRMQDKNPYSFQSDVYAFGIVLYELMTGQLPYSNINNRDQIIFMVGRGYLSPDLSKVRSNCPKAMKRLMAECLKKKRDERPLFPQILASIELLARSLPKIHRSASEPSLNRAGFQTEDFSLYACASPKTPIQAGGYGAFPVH

SMILES	IC50 [1]	Kd [2]	bioavailability [6]	further results
COCCOc1cc2ncnc(Oc3cccc(NC(=O)Nc4cc(C(C)(C)C)on4)c3)c2cc1OC	100 nM	57 nM		
COc1cc2ncnc(Oc3cccc(NC(=O)Nc4cc(C(C)(C)C)on4)c3)c2cc1OCCN1CCCCC1	293 nM	96 nM		
COc1cc2ncnc(Sc3cccc(NC(=O)Nc4cc(C(C)(C)C)on4)c3)c2cc1OC				Activity [3]: inactive; Activity [4]: Active; Activity [5]: Active
CCOc1cc2c(Oc3cccc(NC(=O)Nc4cc(C(C)(C)C)on4)c3)ncnc2cc1OC	80 nM	67 nM		
COc1cc2ncnc(Oc3cc(NC(=O)Nc4cc(C(C)(C)C)on4)c(F)cc3F)c2cc1OC	113 nM	46 nM	14%	
COc1cc2ncnc(Oc3ccc(Cl)c(NC(=O)Nc4cc(C(C)(C)C)on4)c3)c2cc1OC	229 nM	99 nM		
COc1cc2ncnc(Nc3cccc(NC(=O)Nc4cc(C(C)(C)C)on4)c3)c2cc1OC	82 nM	40 nM		
COc1cc2ncnc(Oc3cccc(NC(=O)Nc4cc(C(C)(C)C)on4)c3)c2cc1OC				inhibition [7]: inactive; Activity [8]: Active
CCOc1cc2ncnc(Oc3cccc(NC(=O)Nc4cc(C(C)(C)C)on4)c3)c2cc1OC	173 nM	82 nM		
COc1cc2ncnc(Nc3cccc(NC(=O)Nc4cc(C(C)(C)C)on4)c3)c2cc1OC.Cl			1.9%	
COCCOc1cc2ncnc(Oc3cccc(NC(=O)Nc4cc(C(C)(C)C)on4)c3)c2cc1OC.Cl			56%	
COc1cc2c(Oc3cccc(NC(=O)Nc4cc(C(C)(C)C)on4)c3)ncnc2cc1OCCCN1CCOCC1	96 nM	56 nM	18%	
CCOc1cc2c(Oc3cccc(NC(=O)Nc4cc(C(C)(C)C)on4)c3)ncnc2cc1OC.Cl			30%	
COc1cc2ncnc(Oc3cc(NC(=O)Nc4cc(C(C)(C)C)on4)ccc3F)c2cc1OC	62 nM	72 nM		
COc1cc2c(Oc3cccc(NC(=O)Nc4cc(C(C)(C)C)on4)c3)ncnc2cc1OCCN1CCOCC1	165 nM	34 nM	52%	inhibition in vivo at 100 mg/kg [7]: 50%; AUC [9]: 48 µM·h; inhibition in vivo at 100 mg/kg [10]: 70%; Activity [11]: 11 µM; Activity [12]: inactive; inhibition in vivo at 100 mg/kg [13]: 65%; Activity [14]: 2 µM; Activity [15]: Non-toxic; Activity [16]: Non-toxic
COc1cc2ncnc(Oc3cccc(NC(=O)Nc4cc(C(C)(C)C)on4)c3)c2cc1OC.Cl			49%	AUC [17]: 12.5 µM·h; inhibition in vivo at 100 mg/kg [10]: ≥ 50%; Activity [11]: 24 µM; Activity [18]: 55%; Activity [14]: 2.5 µM; Activity [15]: 8%
CCOc1cc2ncnc(Oc3cccc(NC(=O)Nc4cc(C(C)(C)C)on4)c3)c2cc1OC.Cl			16%	
COc1cc2ncnc(Oc3cccc(NC(=O)Nc4ccc(C(C)(C)C)cc4)c3)c2cc1OC	290 nM	96 nM	15%	
COc1cc2ncnc(Oc3cccc(NC(=O)Nc4cc(C(C)(C)C)on4)c3)c2cc1OCCCN1CCOCC1.Cl			20%	
